# Measured values published in ChEMBL document CHEMBL4196046, “Design, synthesis, and structure-activity-relationship of a novel series of CXCR4 antagonists” (Eur J Med Chem, 2018).
# Activity calls are given as the source filed them. No cut-off for these calls is given here.
# Tests used:
# [1] = biological target: T1, C-X-C chemokine receptor type 4 (Homo sapiens, UniProt P61073); test: Displacement of 12G5-CXCL12 from CXCR4 in human HPBALL cells after 3 hrs by FACS analysis; assay type: cell-based
# T1 sequence (P61073 whole entry): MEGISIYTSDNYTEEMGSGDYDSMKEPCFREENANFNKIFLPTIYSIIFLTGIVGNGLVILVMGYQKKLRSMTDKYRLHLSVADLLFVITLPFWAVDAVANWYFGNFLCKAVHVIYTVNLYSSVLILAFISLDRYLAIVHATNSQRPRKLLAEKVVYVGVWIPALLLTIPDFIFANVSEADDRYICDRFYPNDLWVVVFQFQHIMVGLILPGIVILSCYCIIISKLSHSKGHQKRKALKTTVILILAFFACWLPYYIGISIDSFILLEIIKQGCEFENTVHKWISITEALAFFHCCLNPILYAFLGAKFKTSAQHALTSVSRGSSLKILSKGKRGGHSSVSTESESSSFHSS
# [2] = biological target: T1, C-X-C chemokine receptor type 4; test: Antagonist activity at CXCR4-mediated chemotaxis in human MDA-MB-231 cells assessed as inhibition of CXCL12-induced cell invasion at 100 nM after 24 hrs by crystal violet staining-based microscopic matrigel assay; assay type: functional
# Outline: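 MDA-MB-231 cells (1 × 10⁵ cells/well) plus compound (100 nM) in upper chamber of 8-µm-pore Boyden inserts coated with 50mg/L Matrigel; CXCL12 in serum-free medium in lower chamber as chemoattractant. After 24 h, non-invaded cells wiped off; invaded cells fixed in cold methanol, crystal violet stained, counted in 10 random fields (100×). Three independent experiments; t-test vs control.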
# [3] = biological target: T1, C-X-C chemokine receptor type 4; test: Antagonist activity at CXCR4 in human CD4+ T cells assessed as inhibition of CXCL12-mediated cytosolic calcium level preincubated with compounds followed by CXCL12 stimulation by calcium 4 dye-based FLIPR assay; assay type: functional, cell-based
# [4] = test system: MCF7; test: Antiproliferative activity against human MCF7 cells at 400 nM after 24 to 48 hrs by MTT assay; assay type: functional, cell-based
# Outline: (§1)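 Cells seeded at 5 × 10³ cells/well, treated with compound, incubated at 37 °C, 5% CO₂ (48 h in methods; 24 h in figure legend), then 4 h with MTT reagent; formazan dissolved in DMSO, absorbance at 570 nm. Mean±SD of three independent experiments.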
# [5] = biological target: T1, C-X-C chemokine receptor type 4; test: Potency index, ratio of AMD3100 IC50 to compound IC50 for CXCR4 in human CD4+ T cells; assay type: cell-based
# [6] = test system: MDA-MB-231; test: Antiproliferative activity against human MDA-MB-231 cells at 400 nM after 24 to 48 hrs by MTT assay; assay type: functional, cell-based; outline: as §1
# [7] = biological target: CYP3A4 (Homo sapiens, UniProt P08684); test: Inhibition of CYP3A4 in human liver microsomes at 10 uM using midazolam as substrate preincubated for 10 min followed by NADPH addition measured after 10 mins by LC-MS/MS analysis relative to control; assay type: ADME; settings: probe midazolam
# Chain of CYP3A4 (P08684 whole entry): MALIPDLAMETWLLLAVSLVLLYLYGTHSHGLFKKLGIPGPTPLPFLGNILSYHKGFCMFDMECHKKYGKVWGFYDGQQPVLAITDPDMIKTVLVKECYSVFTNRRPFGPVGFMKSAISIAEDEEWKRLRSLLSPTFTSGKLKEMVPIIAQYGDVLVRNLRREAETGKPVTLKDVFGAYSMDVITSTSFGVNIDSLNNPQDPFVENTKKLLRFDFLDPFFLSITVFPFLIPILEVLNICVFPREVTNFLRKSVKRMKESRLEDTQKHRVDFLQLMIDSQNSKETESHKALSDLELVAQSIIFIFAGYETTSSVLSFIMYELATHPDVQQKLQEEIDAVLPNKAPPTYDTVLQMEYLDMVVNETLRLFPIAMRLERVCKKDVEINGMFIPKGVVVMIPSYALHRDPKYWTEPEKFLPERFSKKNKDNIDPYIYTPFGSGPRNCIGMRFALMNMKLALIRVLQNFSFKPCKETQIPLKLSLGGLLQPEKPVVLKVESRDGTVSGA
# [8] = Antiproliferative activity against HOSEC at 400 nM after 24 to 48 hrs by MTT assay; settings: human, 0.4 µM; outline: as §1
# [9] = biological target: CYP2D6 (Homo sapiens, UniProt P10635); test: Inhibition of CYP2D6 in human liver microsomes at 10 uM using dextromethorphan as substrate preincubated for 10 min followed by NADPH addition measured after 10 mins by LC-MS/MS analysis relative to control; assay type: ADME; settings: probe dextromethorphan
# Chain of CYP2D6 (P10635 whole entry): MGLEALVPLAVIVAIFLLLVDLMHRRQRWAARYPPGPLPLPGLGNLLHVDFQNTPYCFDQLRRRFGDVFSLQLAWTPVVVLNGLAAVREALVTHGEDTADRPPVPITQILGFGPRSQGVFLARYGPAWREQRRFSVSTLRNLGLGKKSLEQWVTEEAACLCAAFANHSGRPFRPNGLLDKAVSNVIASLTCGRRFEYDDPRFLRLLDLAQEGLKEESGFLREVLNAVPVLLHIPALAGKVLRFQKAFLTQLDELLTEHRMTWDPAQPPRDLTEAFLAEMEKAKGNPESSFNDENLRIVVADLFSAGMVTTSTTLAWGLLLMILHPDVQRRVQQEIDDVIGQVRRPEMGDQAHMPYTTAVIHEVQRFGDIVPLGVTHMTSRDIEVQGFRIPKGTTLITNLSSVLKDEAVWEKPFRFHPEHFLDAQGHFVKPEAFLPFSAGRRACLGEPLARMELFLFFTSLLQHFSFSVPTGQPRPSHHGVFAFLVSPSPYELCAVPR
# [10] = Half life in mouse liver microsomes at 1 uM preincubated for 10 mins followed by NADPH addition measured after 30 to 60 mins by LC-MS/MS method; assay type: ADME, microsome
# [11] = biological target: Voltage-gated inwardly rectifying potassium channel KCNH2 (Homo sapiens, UniProt Q12809); test: Inhibition of human ERG expressed in CHO cells after 4 mins at -80 mV holding potential by Qpatch assay; assay type: cell-based
# Chain of Voltage-gated inwardly rectifying potassium channel KCNH2 (Q12809 whole entry): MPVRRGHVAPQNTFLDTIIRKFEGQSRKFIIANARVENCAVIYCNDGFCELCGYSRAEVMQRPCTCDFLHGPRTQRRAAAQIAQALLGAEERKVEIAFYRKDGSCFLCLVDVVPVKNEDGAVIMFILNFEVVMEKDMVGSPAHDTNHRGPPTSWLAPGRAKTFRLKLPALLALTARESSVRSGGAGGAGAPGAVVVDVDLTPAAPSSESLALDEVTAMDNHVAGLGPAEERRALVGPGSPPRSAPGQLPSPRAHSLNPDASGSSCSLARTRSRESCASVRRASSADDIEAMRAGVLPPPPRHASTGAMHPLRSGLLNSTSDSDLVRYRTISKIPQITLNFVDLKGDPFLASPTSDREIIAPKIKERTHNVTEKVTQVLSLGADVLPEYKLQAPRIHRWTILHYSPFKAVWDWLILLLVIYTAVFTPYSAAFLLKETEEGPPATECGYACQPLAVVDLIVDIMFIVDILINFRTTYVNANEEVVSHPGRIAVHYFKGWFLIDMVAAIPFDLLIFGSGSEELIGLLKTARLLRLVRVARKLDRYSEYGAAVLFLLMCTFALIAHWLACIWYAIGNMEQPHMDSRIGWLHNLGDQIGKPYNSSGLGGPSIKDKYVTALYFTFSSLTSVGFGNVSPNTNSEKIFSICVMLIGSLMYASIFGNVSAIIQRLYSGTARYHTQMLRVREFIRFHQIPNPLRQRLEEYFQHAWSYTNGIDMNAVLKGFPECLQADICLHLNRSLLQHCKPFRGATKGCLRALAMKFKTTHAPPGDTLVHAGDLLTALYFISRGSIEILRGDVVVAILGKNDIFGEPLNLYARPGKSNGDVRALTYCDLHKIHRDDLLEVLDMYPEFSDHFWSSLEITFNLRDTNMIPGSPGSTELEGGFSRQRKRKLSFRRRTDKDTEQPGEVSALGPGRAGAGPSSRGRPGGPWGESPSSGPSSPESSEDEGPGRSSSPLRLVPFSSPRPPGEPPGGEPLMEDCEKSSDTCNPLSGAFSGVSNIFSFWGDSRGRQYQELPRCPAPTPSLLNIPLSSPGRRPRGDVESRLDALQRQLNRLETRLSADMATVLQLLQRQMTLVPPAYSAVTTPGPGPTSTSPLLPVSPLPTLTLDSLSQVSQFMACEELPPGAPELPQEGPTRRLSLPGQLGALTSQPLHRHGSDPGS
# [12] = Half life in human liver microsomes at 1 uM preincubated for 10 mins followed by NADPH addition measured after 30 to 60 mins by LC-MS/MS method; assay type: ADME, microsome
# [13] = Intrinsic clearance in human liver microsomes at 1 uM preincubated for 10 mins followed by NADPH addition measured after 30 to 60 mins by LC-MS/MS method; assay type: ADME, microsome; settings: read-out: CLH
# [14] = Intrinsic clearance in mouse liver microsomes at 1 uM preincubated for 10 mins followed by NADPH addition measured after 30 to 60 mins by LC-MS/MS method; assay type: ADME, microsome; settings: read-out: CLH
# [15] = Efflux ratio of apparent permeability across basolateral to apical over apical to basolateral side in human Caco2 cells at 2 uM by LC-MS/MS method; assay type: ADME, cell-based; settings: Caco-2
# [16] = Apparent permeability across apical to basolateral side in human Caco2 cells at 2 uM by LC-MS/MS method; assay type: ADME, cell-based; settings: Caco-2
SMILES,IC50 [1] [nM],also measured
c1cc(CN2CCCNCCNCCCNCC2)ccc1CN1CCCNCCNCCCNCC1,,inhibition [2]: Active
CN(Cc1cc(N2CCN(C(=O)OC(C)(C)C)CC2)ncn1)C1CCCc2cccnc21 (stereo unspecified),> 10000,
CN1CCN(c2cc(CN(C)[C@@H]3CCCc4cccnc43)ncn2)CC1,1300,IC50 [3]: 68 nM
CN1CCN(c2cc(CN(C)C3CCCc4cccnc43)ncn2)CC1.Cl (stereo unspecified),54,"Activity [4]: inactive; Ratio IC50 [5]: 8; Activity [6]: inactive; IC50 [3]: 2.3 nM; inhibition at 10 min, 10 µM [7]: 9%; Activity [8]: Non-Toxic; inhibition [2]: Active; inhibition at 10 min, 10 µM [9]: 3%"
CN1CCN(c2cccc(CN(C)C3CCCc4cccnc43)n2)CC1 (stereo unspecified),> 10000,
CN1CCN(c2cc(CN(C)[C@H]3CCCc4cccnc43)ncn2)CC1,88,half-life at 1 µM [10]: 1.4 min; IC50 [11]: > 30 µM; half-life at 1 µM [12]: 7.7 min; IC50 [3]: 0.73 nM; CLint scaled at 1 µM [13]: 226 mL/min/kg; CLint scaled at 1 µM [14]: 3860 mL/min/kg; efflux ratio at 2 µM [15]: 1.5; Papp A→B at 2 µM [16]: 15 ×10⁻⁶ cm/s
CN(Cc1ccncn1)C1CCCc2cccnc21 (stereo unspecified),> 10000,
CN1CCN(c2cc(CN(C)C3CCCc4cccnc43)ccn2)CC1 (stereo unspecified),> 10000,
CN(C)c1cc(CN(C)C2CCCc3cccnc32)ncn1 (stereo unspecified),> 10000,
CN1CCN(c2nccc(CN(C)C3CCCc4cccnc43)n2)CC1 (stereo unspecified),> 10000,

# Second part, led by results:
IC50 [1] [nM],SMILES,also measured
210,CC(C)N1CCN(c2cc(CN(C)C3CCCc4cccnc43)ncn2)CC1 (stereo unspecified),
180,CN1CCN(c2ccnc(CN(C)C3CCCc4cccnc43)n2)CC1 (stereo unspecified),
1050,CN(Cc1cc(N2CCN(CC3CC3)CC2)ncn1)C1CCCc2cccnc21 (stereo unspecified),
200,CN1CCN(c2ccnc(CN(C)C3CCCc4cccnc43)c2)CC1 (stereo unspecified),
290,CN(Cc1cc(N2CCN(CCO)CC2)ncn1)C1CCCc2cccnc21 (stereo unspecified),
150,CN(C)C1CCN(c2cc(CN(C)C3CCCc4cccnc43)ncn2)C1 (stereo unspecified),
1020,CN(C)CCN(C)c1cc(CN(C)C2CCCc3cccnc32)ncn1 (stereo unspecified),
2600,CN(Cc1cc(N2CCNCC2)ncn1)C1CCCc2cccnc21 (stereo unspecified),
18,CN1CCN(c2cc(CN(CCCCN)C3CCCc4cccnc43)ncn2)CC1 (stereo unspecified),
640,CN(Cc1cc(NCCN2CCOCC2)ncn1)C1CCCc2cccnc21 (stereo unspecified),
170,CN1CCCN(c2cc(CN(C)C3CCCc4cccnc43)ncn2)CC1 (stereo unspecified),
18,CN1CCN(c2cc(CN(CCCCNC(=O)OC(C)(C)C)C3CCCc4cccnc43)ncn2)CC1 (stereo unspecified),
630,CN(C)C1CCN(c2cc(CN(C)C3CCCc4cccnc43)ncn2)CC1 (stereo unspecified),
320,CCN1CCN(c2cc(CN(C)C3CCCc4cccnc43)ncn2)CC1 (stereo unspecified),
